Measurements as given in ChEMBL document CHEMBL1135414, “Structure-activity relationships at human and rat A2B adenosine receptors of xanthine derivatives substituted at the 1-, 3-, 7-, and 8-positions” (J Med Chem, 2002).

What was measured:
[1] = biological target: Adenosine receptor A2a (Rattus norvegicus, UniProt P30543); assay: Binding affinity at rat Adenosine A2A receptor by [3H]-CGS- 21680 displacement.
[2] = biological target: T1, Adenosine receptor A2b (Homo sapiens, UniProt P29275); assay: Binding affinity at human Adenosine A2B receptor expressed in HEK293 cells, using [125I]ABOPX as radioligand; format: cell-based
T1 sequence (P29275 whole entry): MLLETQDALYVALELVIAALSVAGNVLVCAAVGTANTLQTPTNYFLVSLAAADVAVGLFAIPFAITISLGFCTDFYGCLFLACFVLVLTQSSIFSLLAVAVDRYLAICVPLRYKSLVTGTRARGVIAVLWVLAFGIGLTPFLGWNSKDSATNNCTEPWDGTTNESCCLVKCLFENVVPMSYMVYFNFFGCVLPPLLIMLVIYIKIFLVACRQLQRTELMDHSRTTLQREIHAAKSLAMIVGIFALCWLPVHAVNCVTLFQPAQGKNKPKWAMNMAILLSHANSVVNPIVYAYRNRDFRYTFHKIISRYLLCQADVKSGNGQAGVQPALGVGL

[3] = biological target: T2, Adenosine receptor A1 (Rattus norvegicus, UniProt P25099); assay: Binding affinity of specific [3H]R-PIA binding to rat Adenosine A1 receptor in HEK293 cells; format: cell-based
T2 sequence (P25099 whole entry): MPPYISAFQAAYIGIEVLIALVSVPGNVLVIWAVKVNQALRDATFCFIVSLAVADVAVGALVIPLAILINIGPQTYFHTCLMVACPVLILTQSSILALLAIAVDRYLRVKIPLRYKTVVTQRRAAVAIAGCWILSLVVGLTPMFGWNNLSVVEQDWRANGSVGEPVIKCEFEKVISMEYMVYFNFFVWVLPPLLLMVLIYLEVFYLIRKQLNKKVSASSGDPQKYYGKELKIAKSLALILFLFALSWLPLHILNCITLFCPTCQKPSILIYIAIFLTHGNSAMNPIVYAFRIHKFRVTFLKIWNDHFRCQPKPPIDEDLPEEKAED

[4] = biological target: Adenosine receptor A2a (Rattus norvegicus) (UniProt P30543); assay: Displacement of [3H]-CGS- 21680 from Adenosine A2A receptor of rat striatal membranes; format: cell membranes; set-up: concentration or dose not given beside the values; settings: Membrane
Summary of the method: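 Competition of specific [3H]CGS 21680 binding in rat striatal membranes, reported as Ki ± SEM or as percent displacement at the stated concentration; n = 3–5.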

Sequence of Adenosine receptor A2a (P30543 whole entry): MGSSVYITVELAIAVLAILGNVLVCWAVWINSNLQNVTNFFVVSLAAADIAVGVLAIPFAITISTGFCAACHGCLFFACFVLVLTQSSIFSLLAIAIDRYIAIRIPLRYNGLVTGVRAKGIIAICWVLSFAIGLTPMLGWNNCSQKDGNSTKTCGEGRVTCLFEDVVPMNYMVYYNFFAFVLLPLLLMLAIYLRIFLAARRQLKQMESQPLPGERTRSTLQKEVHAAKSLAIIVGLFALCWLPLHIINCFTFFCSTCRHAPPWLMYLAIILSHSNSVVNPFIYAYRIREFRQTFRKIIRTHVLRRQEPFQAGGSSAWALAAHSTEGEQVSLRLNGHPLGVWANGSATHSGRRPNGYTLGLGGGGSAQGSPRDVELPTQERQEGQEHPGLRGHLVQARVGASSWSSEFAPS
Sequence of Adenosine receptor A2a (Rattus norvegicus) (P30543 whole entry): as above

| Structure (SMILES) | Ki [2] [µM] | further results |
| --- | --- | --- |
| COCn1c(=O)c2c(ncn2C)n(C)c1=O | 14 |  |
| CC(=O)OCCn1c(=O)c2c(ncn2C)n(C)c1=O | 8.71 |  |
| CC(=O)OCCn1cnc2c1c(=O)n(C)c(=O)n2C | 23.2 |  |
| Cn1cnc2c1c(=O)n(CC#N)c(=O)n2C | 21.6 |  |
| Cn1c(=O)c2c(ncn2Cc2ccccc2)n(C)c1=O | 19.4 |  |
| CCCn1c(=O)[nH]c2[nH]c(C3CCCC3)nc2c1=O |  | Ki [3]: 7.68 nM |
| O=c1[nH]c2[nH]cnc2c(=O)n1C1CCCC1 |  | Displacement [4]: < 10% |
| Cn1c(=O)c2nc(-c3ccccc3C(=O)O)[nH]c2n(C)c1=O | 11.1 |  |
| CCCn1c(=O)c2[nH]c(-c3ccc(O)cc3O)nc2n(CCC)c1=O |  | Ki [1]: 0.107 µM; Ki [3]: 220 nM |
| C=CCn1c(=O)[nH]c2[nH]cnc2c1=O |  | Displacement [4]: < 10% |
| CCCCn1c(=O)[nH]c2[nH]cnc2c1=O |  | Displacement [4]: < 10% |
| Cn1c(=O)c2[nH]c(-c3ccc([N+](=O)[O-])cc3[N+](=O)[O-])nc2n(C)c1=O | 15.4 |  |
| Cn1c(=O)c2c(ncn2CCN)n(C)c1=O | 23.5 |  |
| C=CCn1cnc2c1c(=O)n(C)c(=O)n2C | 9.49 |  |
| C#CCn1cnc2c1c(=O)n(C)c(=O)n2C | 9.46 |  |
| Cn1c(=O)c2c(ncn2CCO)n(C)c1=O [ETOFYLLINE] | 17.3 |  |
| C#CCn1c(=O)n(C)c(=O)c2c1ncn2C | 9.48 |  |
| Cn1cnc2c1c(=O)n(CC(=O)O)c(=O)n2C | 23.5 |  |
| CC(=O)Cn1c(=O)c2c(ncn2C)n(C)c1=O | 20.8 |  |
| CCCCCCn1c(=O)c2nc[nH]c2n(CCCCCC)c1=O | 7.58 |  |
| Cn1c(=O)c2c(ncn2CC(=O)O)n(C)c1=O [ACEFYLLINE] | 27.6 |  |
| O=c1[nH]c2[nH]cnc2c(=O)n1CCc1ccccc1 |  | Displacement [4]: < 10% |
| Cn1c(=O)c2c(ncn2CC#N)n(C)c1=O | 14.5 |  |
| CC(=O)CCCCn1c(=O)c2c(ncn2C)n(C)c1=O [PENTOXIFYLLINE] | 5.18 |  |
| CC(C)CCn1c(=O)c2nc(-c3ccccc3)[nH]c2n(CC(C)C)c1=O | 9.89 |  |

Continued by falling Ki [2], values first:

| Ki [2] [µM] | Structure (SMILES) | further results |
| --- | --- | --- |
| 6.94 | Cn1c(=O)c2[nH]c(-c3ccc([N+](=O)[O-])cc3)nc2n(C)c1=O |  |
| 6.53 | CCCn1c(=O)c2nc(-c3ccc(Cl)cc3OC)[nH]c2n(CCC)c1=O |  |
| 6.24 | CC(C)CCn1c(=O)c2[nH]cnc2n(CC(C)C)c1=O |  |
| 5.53 | Cn1c(=O)c2[nH]c(-c3cccc(C(=O)O)c3)nc2n(C)c1=O |  |
| 4.89 | CC(C)n1c(=O)n(C)c(=O)c2[nH]cnc21 |  |
| 4.13 | C#CCn1c(=O)c2c(ncn2C)n(C)c1=O |  |
| 3.39 | C=CCn1c(=O)c2c(ncn2C)n(CC=C)c1=O |  |
| 1.77 | CCn1c(=O)c2nc[nH]c2n(CC)c1=O |  |
| 1.62 | CCn1c(=O)c2nc[nH]c2n(C)c1=O | Ki [1]: 9.78 µM; Ki [3]: 24700 nM |
| 1.33 | Cn1c(=O)c2[nH]c(-c3ccc(S(=O)(=O)O)cc3)nc2n(C)c1=O |  |
| 0.415 | Cn1c(=O)c2[nH]c(-c3ccccc3)nc2n(C)c1=O [8-PHENYL THEOPHYLLINE] |  |
| 0.394 | COc1ccc(-c2nc3c([nH]2)c(=O)n(C)c(=O)n3C)cc1 |  |
| 0.31 | CCCn1c(=O)c2nc(-c3c(F)cccc3F)[nH]c2n(CCC)c1=O |  |
| 0.289 | CN(C)c1ccc(-c2nc3c([nH]2)c(=O)n(C)c(=O)n3C)cc1 |  |
| 0.188 | CCCn1c(=O)c2nc(-c3ccc(OCC(=O)O)cc3O)[nH]c2n(CCC)c1=O | Ki [1]: 2.72 µM; Ki [3]: 757 nM |
| 0.138 | CCCn1c(=O)c2nc(-c3cc(O)ccc3O)[nH]c2n(CCC)c1=O | Ki [1]: 17.3 µM; Ki [3]: 7.46 nM |
| 0.125 | CCCn1c(=O)c2nc(-c3cccc(O)c3O)[nH]c2n(CCC)c1=O | Displacement [4]: < 10%; Ki [3]: 39 nM |
| 0.0796 | CCCn1c(=O)c2nc(-c3cnccn3)[nH]c2n(CCC)c1=O |  |
| 0.062 | CCn1c(=O)c2[nH]c(-c3ccccc3)nc2n(CC)c1=O |  |
| 0.0595 | CCCn1c(=O)c2nc(-c3cc(O)c(OC)c(O)c3)[nH]c2n(CCC)c1=O | Ki [1]: 1.34 µM; Ki [3]: 30.3 nM |
| 0.0465 | CCCn1c(=O)c2[nH]c(-c3ccc(OC)cc3O)nc2n(CCC)c1=O | Ki [1]: 5.5 µM; Ki [3]: 97.7 nM |
